Twelve molecules from ChEMBL document CHEMBL1926514, “Pyridobenzothiazole derivatives as new chemotype targeting the HCV NS5B polymerase” (Bioorg Med Chem, 2012) can be followed below.

Activity calls are given as the source filed them. The rule behind the calls is not given here.

Data set [1] relates to Hepatitis C virus. Nature of the data set: Inhibition of HCV genotype 1b recombinant NS5B Cdelta21 polymerase expressed in Escherichia coli assessed as [3H]UTP incorporation into RNA/RNA homopolymeric template (rA)40/(rU)20 at 10 uM after 40 mins by liquid scintillation counting in presence of increase concentration of RNA primer/template. To be noted: Hepatitis C virus subtype 1b. Put shortly:
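NS5BΔC21 [³H]-UTP incorporation assay on (rA)40/(rU)20 at 25 °C for 40 min, with DE-81 filter scintillation read-out. Inhibitor was held at a fixed subsaturating dose while the RNA primer/template was raised across two increasing doses; inhibitor was preincubated 5 min on ice with enzyme and RNA before UTP addition.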

The test system of data set [2] is Hepatitis C virus. Briefly: Antiviral activity against HCV genotype 1b infected in human HuH5.2 cells assessed as inhibition of […] after 72 hrs by luciferase reporter gene assay. The class given is functional, organism-based, Hepacivirus hominis. As to conditions: Huh-5-2, 72 h. Put shortly:
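Four-step 1-to-5 dilution series were tested for 72 h at 37 °C, 5% CO₂. Cells were washed with PBS and lysed 5 min at room temperature, and luciferase luminescence was read as % of untreated controls. EC50 and EC90 came from dose–response curves; at least three independent experiments.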
(Protection from cytopathic effect is a common read-out in antiviral testing.)

The subject of data set [3] is Hepatitis C virus. Nature of the data set: Inhibition of HCV genotype 1b recombinant NS5B Cdelta21 polymerase expressed in Escherichia coli assessed as [3H]UTP incorporation into RNA/RNA homopolymeric template (rA)40/(rU)20 at 10 uM after 40 mins by liquid scintillation counting in presence of increase concentration of UTP. As to conditions: Hepatitis C virus subtype 1b. Put shortly:
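NS5BΔC21 [³H]-UTP incorporation assay on (rA)40/(rU)20 at 25 °C for 40 min, with filter-binding scintillation read-out. Inhibition was measured at varying UTP concentrations; inhibitor was preincubated 5 min on ice with enzyme and RNA template.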

Data set [4] can be described thus: Cytotoxicity against human HuH5.2 cells after 72 hrs by MTS assay. The class given is cell-based, Huh-5-2. Put shortly:
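Metabolic activity was read as absorbance at 498 nm, with OD converted to % of untreated controls. CC50 came from the dose–response curve as 50% reduction of metabolic activity.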
For orientation: Tetrazolium assays rely on reduction of a dye to a coloured formazan, in cell work by metabolically active cells.

The subject of data set [5] is Hepatitis C virus. Nature of the data set: Inhibition of HCV genotype 1b recombinant NS5B Cdelta21 polymerase expressed in Escherichia coli assessed as [3H]UTP incorporation into RNA/RNA homopolymeric template (rA)40/(rU)20 after 40 mins by liquid scintillation counting. Also noted: species or system Hepatitis C virus subtype 1b. Put shortly:
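E. coli-expressed NS5BΔC21 (genotype 1b), purified on DEAE and heparin columns, was used at 25–50 nM. Buffer: 50 mM Tris–HCl pH 8.0, 1 mM DTT, 0.25 mg/mL BSA, 0.25 mM MnCl₂, with (rA)40/(rU)20 primer/template. Inhibitor was preincubated 5 min on ice with enzyme and RNA, then [³H]-UTP (37 Ci/mmol) was added for 40 min at 25 °C. Product was captured on DE-81 filters and counted by scintillation. IC50 is the mean of at least three experiments.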

The term EC50 denotes the concentration that produces a half-maximal response. Usually CC50 stands for the concentration giving 50% cytotoxicity. A lower CC50 goes with harm at low concentration. Broadly, the IC50 is the point on the concentration scale where inhibition reaches its midpoint.

`O=C(O)c1cc(C2CCCCC2)c(=O)n2c1sc1ccc(OC3CCCCC3)cc12`: the inhibition result in data set [1] was “inactive”. Besides, in data set [2], the EC50 was over 56.5 µM. Moreover, the inhibition result in data set [3] was “Active”. In addition, the CC50 at 72 h in data set [4] is over 56.5 µM. In addition, the IC50 in data set [5] turned out to be 23 µM.

Regarding `COc1ccc2sc3c(C(=O)O)cc(-c4ccccc4)c(=O)n3c2c1`, in data set [2], the EC50 amounted to 51.2 µM. Further, in data set [4], half-maximal cytotoxicity (CC50 at 72 h) was put at 51.8 µM. For the same molecule, the IC50 in data set [5] is over 40 µM.

For `O=C(O)c1cc(-c2ccccc2)c(=O)n2c1S(=O)(=O)c1ccc(F)cc1-2`, the EC50 in data set [2] is 66 µM. Besides, the CC50 at 72 h in data set [4] is over 100 µM. The IC50 in data set [5] was over 40 µM.

Regarding `O=C(O)c1cc(-c2ccccc2)c(=O)n2c1S(=O)(=O)c1ccc(OC3CCCCC3)cc1-2`, the inhibition result in data set [1] was “inactive”. Besides, the EC50 in data set [2] stood at 55.8 µM. Also, the inhibition result in data set [3] was “Active”. This molecule also showed a CC50 at 72 h in data set [4] of over 100 µM. For the same molecule, the IC50 in data set [5] worked out at 19 µM.

With `O=C(O)c1cc(-c2ccccc2)c(=O)n2c1sc1ccc(F)cc12`, the EC50 in data set [2] was over 100 µM. In data set [4], this molecule registered a 50% cytotoxic concentration (CC50) at 72 h of over 100 µM. Besides, the IC50 in data set [5] was over 40 µM.

For the molecule `CC(C)CCOc1ccc2sc3c(C(=O)O)cc(-c4ccccc4)c(=O)n3c2c1`, the EC50 in data set [2] turned out to be 54 µM. In data set [4], the CC50 at 72 h was determined as 55 µM. Also, the IC50 in data set [5] was over 40 µM.

Turning to `O=C(O)C1=CC(=C(c2ccc(O)c(C(=O)O)c2)c2ccc(O)c(C(=O)O)c2)C=CC1=O` [AURINTRICARBOXYLIC ACID], the 50% inhibitory concentration (IC50) in data set [5] is 15 µM.

For the molecule `O=C(O)c1ccc(=O)n2c1sc1ccc(OC3CCCCC3)cc12`, in data set [2], the EC50 is over 100 µM. In addition, the CC50 at 72 h in data set [4] is over 100 µM. For the same molecule, in data set [5], the IC50 was over 40 µM.

Consider `COc1ccc2c(c1)-n1c(c(C(=O)O)cc(-c3ccccc3)c1=O)S2(=O)=O`, for which the EC50 in data set [2] is 89.7 µM. In addition, in data set [4], the CC50 at 72 h is over 100 µM. For the same molecule, the IC50 in data set [5] was over 40 µM.

As to `O=C(O)c1cc(-c2ccccc2)c(=O)n2c1sc1ccc(OC3CCCCC3)cc12`, in data set [1], the inhibition result was “inactive”. Moreover, the EC50 in data set [2] is over 100 µM. The inhibition entry in data set [3] is “Active”. The CC50 at 72 h in data set [4] is over 100 µM. Besides, the IC50 in data set [5] is 11 µM.

Turning to `O=C(O)c1cc(C2CCCCC2)c(=O)n2c1sc1ccccc12`, in data set [2], the EC50 was determined as 53.5 µM. The molecule further had a half-maximal cytotoxic concentration (CC50) at 72 h in data set [4] of over 100 µM. Also, in data set [5], the IC50 is over 40 µM.

In the case of `CC(=O)c1cc(C(=O)O)c2sc3ccc(OC4CCCCC4)cc3n2c1=O`, the half-maximal effective concentration (EC50) in data set [2] is over 100 µM. In data set [4], this molecule yielded a CC50 at 72 h of over 100 µM. For the same molecule, the IC50 in data set [5] was over 40 µM.
